inhibition, Activity and EC50 data for 16 compounds are collected here from ChEMBL document CHEMBL3351899, “Novologues containing a benzamide side chain manifest anti-proliferative activity against two breast cancer cell lines” (Bioorg Med Chem Lett, 2014).

Active and inactive are the calls of the source. The calls are words filed in the database; no cut-off is given here.

For orientation: EC50 means the concentration needed to bring the measured effect to its halfway point. Higher therefore signals a need for much substance.

Sequence of Heat shock protein HSP 90-beta (Homo sapiens) (P08238 whole entry): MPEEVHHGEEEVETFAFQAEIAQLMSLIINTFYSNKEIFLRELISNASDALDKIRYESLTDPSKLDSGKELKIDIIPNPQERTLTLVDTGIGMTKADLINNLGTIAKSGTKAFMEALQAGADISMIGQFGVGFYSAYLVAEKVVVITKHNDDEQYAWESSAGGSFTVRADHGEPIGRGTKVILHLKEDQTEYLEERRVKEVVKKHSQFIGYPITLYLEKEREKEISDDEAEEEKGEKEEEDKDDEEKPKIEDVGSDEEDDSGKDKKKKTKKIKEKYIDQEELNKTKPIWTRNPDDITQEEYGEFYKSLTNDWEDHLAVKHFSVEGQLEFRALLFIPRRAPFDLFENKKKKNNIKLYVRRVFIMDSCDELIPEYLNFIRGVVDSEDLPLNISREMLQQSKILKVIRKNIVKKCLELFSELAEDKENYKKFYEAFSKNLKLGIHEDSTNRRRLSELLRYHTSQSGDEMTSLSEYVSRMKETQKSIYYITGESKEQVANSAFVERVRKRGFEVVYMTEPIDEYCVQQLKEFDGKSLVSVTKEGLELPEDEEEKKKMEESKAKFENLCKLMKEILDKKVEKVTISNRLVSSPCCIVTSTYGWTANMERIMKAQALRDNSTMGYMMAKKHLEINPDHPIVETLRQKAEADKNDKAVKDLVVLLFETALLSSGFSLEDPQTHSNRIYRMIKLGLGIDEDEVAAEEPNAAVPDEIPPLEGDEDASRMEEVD

One test addresses Heat shock protein HSP 90-beta (Homo sapiens) (UniProt P08238). Nature of the test: Inhibition of HSP90-mediated Her2 degradation in human MCF7 cell lysate after 24 hrs by Western blot analysis. The class given is cell-based.
Conditions: not given
In short, it runs like this: (§1)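 MCF7 cells grown to confluence, seeded at 0.4 x 10^6 cells/well, incubated 24 h, then treated 24 h with varying compound concentrations (0.25% DMSO final) or DMSO vehicle; geldanamycin 0.5 µM as positive control. Cells lysed with protease/phosphatase inhibitors and clarified at 14,000g, 15 min, 4 °C. 5 µg protein run on reducing 10% gels, PVDF transfer, immunoblot with HRP secondary and chemiluminescent detection; actin as loading control.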
Consider `COc1cccc(-c2cc(C(=O)NCCc3ccc(OC4CCN(C)CC4)cc3-c3cccc(C(F)(F)F)c3)ccc2OC)c1`, for which the inhibition result was “Dose-dependent effect”.

Another test shares this target. Description: Inhibition of HSP90-mediated p-Akt degradation in human MCF7 cell lysate after 24 hrs by Western blot analysis. The test is classed as cell-based.
Conditions: not given
In short, it runs like this:
as §1
Take `COc1cccc(-c2cc(C(=O)NCCc3ccc(OC4CCN(C)CC4)cc3-c3cccc(C(F)(F)F)c3)ccc2OC)c1`: the inhibition entry is “Dose-dependent effect”.

Another test has the same target. Nature of the test: Inhibition of HSP90-mediated Raf-1 degradation in human MCF7 cell lysate after 24 hrs by Western blot analysis. The class given is cell-based.
Conditions: not given
In short, it runs like this:
as §1
For orientation: A western blot detects proteins with antibodies after separation by electrophoresis.
Take `COc1cccc(-c2cc(C(=O)NCCc3ccc(OC4CCN(C)CC4)cc3-c3cccc(C(F)(F)F)c3)ccc2OC)c1`: the inhibition result was “Dose-dependent effect”.

The next test has as its system MCF7. Description: Effect on HSP90 level in human MCF7 cell lysate at 1 to 25 uM after 24 hrs by Western blot analysis. The test is classed as functional, cell-based.
Conditions: not given
In short, it runs like this: as §1
In the case of `COc1cccc(-c2cc(C(=O)NCCc3ccc(OC4CCN(C)CC4)cc3-c3cccc(C(F)(F)F)c3)ccc2OC)c1`, the outcome was Active.

Another test deals with MCF7. Nature of the test: Antiproliferative activity against human MCF7 cells.
Conditions: not given
The test is classed as functional. A digest of the protocol:
(§2)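 Cell-based antiproliferation assay in SKBr3 (ER-negative, HER2-overexpressing) and MCF-7 (ER-positive) breast cancer cells. Values are mean ± standard deviation from at least two separate experiments, each run in triplicate.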
On to `COc1cccc(-c2cc(C(=O)NCCc3ccc(OC4CCN(C)CC4)cc3-c3cccc(F)c3)ccc2OC)c1`, for which the Activity was 3.19 µM.
On the same count and under the same terms, to `CN1CCC(Oc2ccc(CCNC(=O)c3ccc(Cl)cc3)c(-c3cccc(C(F)(F)F)c3)c2)CC1` belongs 2.11 µM; to `COc1cccc(-c2cc(OC3CCN(C)CC3)ccc2CCNC(=O)c2ccc(OC)c(-c3cccc(OC)c3)c2)c1`, 12.36 µM; to `COc1cccc(-c2cc(C(=O)NCCc3ccc(OC4CCN(C)CC4)cc3-c3cccc(C(F)(F)F)c3)ccc2OC)c1`, 1.62 µM.
Same read-out and setting: to `COc1cccc(-c2cc(C(=O)NCCc3ccc(O[C@@H]4OC(C)(C)[C@H](OC)[C@@H](O)[C@H]4O)cc3-c3cccc(C(F)(F)F)c3)ccc2OC)c1` belongs 18.4 µM; to `COc1ccc(C(=O)NCCc2ccc(O[C@@H]3OC(C)(C)[C@H](OC)[C@@H](O)[C@H]3O)cc2-c2cccc(C(F)(F)F)c2)cc1`, 12.1 µM; to `COc1cccc(-c2cc(C(=O)NCCc3ccc(OC4CCN(C)CC4)cc3-c3cccc(Cl)c3)ccc2OC)c1`, 6.87 µM.
Compound `CO[C@@H]1[C@@H](O)[C@@H](O)[C@H](Oc2ccc(CCNC(=O)c3ccccc3)c(-c3cccc(C(F)(F)F)c3)c2)OC1(C)C` returned an Activity of 44.44 µM.
Still for that read-out and setting: to `CN1CCC(Oc2ccc(CCNC(=O)c3ccccc3)c(-c3cccc(C(F)(F)F)c3)c2)CC1` belongs 15.07 µM.
`CN1CCC(Oc2ccc(CCNC(=O)c3ccc(C(C)(C)C)cc3)c(-c3cccc(C(F)(F)F)c3)c2)CC1` registered an Activity of 1.48 µM.
Compound `CO[C@@H]1[C@@H](O)[C@@H](O)[C@H](Oc2ccc(CCNC(=O)c3ccc(Cl)cc3)c(-c3cccc(C(F)(F)F)c3)c2)OC1(C)C` displayed an Activity of 11.69 µM.
As to `COc1ccc(C(=O)NCCc2ccc(OC3CCN(C)CC3)cc2-c2cccc(C(F)(F)F)c2)cc1`, the Activity amounted to 4.82 µM.
Turning to `CO[C@@H]1[C@@H](O)[C@@H](O)[C@H](Oc2ccc(CCNC(C)=O)c(-c3cccc(C(F)(F)F)c3)c2)OC1(C)C`, the Activity was more than 500 µM.
`CO[C@@H]1[C@@H](O)[C@@H](O)[C@H](Oc2ccc(CCNC(=O)c3ccc(C(C)(C)C)cc3)c(-c3cccc(C(F)(F)F)c3)c2)OC1(C)C` yielded an Activity of 23.69 µM.
Still for that read-out and setting: to `COc1cccc(-c2cc(C(=O)NCCc3ccc(OC4CCN(C)CC4)cc3-c3ccccc3)ccc2OC)c1` belongs 8.12 µM.

Test system in a further test: not listed separately
Description: Antiproliferative activity against human SKBR3 cells. The class given is functional, cell-based, SK-BR-3.
Conditions: not given
A digest of the protocol: as §2
Regarding `COc1cccc(-c2cc(C(=O)NCCc3ccc(OC4CCN(C)CC4)cc3-c3cccc(F)c3)ccc2OC)c1`, the Activity came to 2.82 µM.
On the same count and under the same terms, then `CN1CCC(Oc2ccc(CCNC(=O)c3ccc(Cl)cc3)c(-c3cccc(C(F)(F)F)c3)c2)CC1`, with 1.87 µM; and `COc1cccc(-c2cc(OC3CCN(C)CC3)ccc2CCNC(=O)c2ccc(OC)c(-c3cccc(OC)c3)c2)c1`, with 11.54 µM.
Compound `COc1cccc(-c2cc(C(=O)NCCc3ccc(OC4CCN(C)CC4)cc3-c3cccc(C(F)(F)F)c3)ccc2OC)c1` showed an Activity of 1.52 µM.
With `COc1cccc(-c2cc(C(=O)NCCc3ccc(O[C@@H]4OC(C)(C)[C@H](OC)[C@@H](O)[C@H]4O)cc3-c3cccc(C(F)(F)F)c3)ccc2OC)c1`, the Activity was determined as 13.98 µM.
In the case of `COc1ccc(C(=O)NCCc2ccc(O[C@@H]3OC(C)(C)[C@H](OC)[C@@H](O)[C@H]3O)cc2-c2cccc(C(F)(F)F)c2)cc1`, the Activity turned out to be 14.02 µM.
In turn, `COc1cccc(-c2cc(C(=O)NCCc3ccc(OC4CCN(C)CC4)cc3-c3cccc(Cl)c3)ccc2OC)c1` displayed an Activity of 5.63 µM.
In turn, `CO[C@@H]1[C@@H](O)[C@@H](O)[C@H](Oc2ccc(CCNC(=O)c3ccccc3)c(-c3cccc(C(F)(F)F)c3)c2)OC1(C)C` registered an Activity of 41.9 µM.
Compound `CN1CCC(Oc2ccc(CCNC(=O)c3ccccc3)c(-c3cccc(C(F)(F)F)c3)c2)CC1` registered an Activity of 13.22 µM.
The compound `CN1CCC(Oc2ccc(CCNC(=O)c3ccc(C(C)(C)C)cc3)c(-c3cccc(C(F)(F)F)c3)c2)CC1` came in with an Activity of 1.16 µM.
The same measure, in the same setting: then `CO[C@@H]1[C@@H](O)[C@@H](O)[C@H](Oc2ccc(CCNC(=O)c3ccc(Cl)cc3)c(-c3cccc(C(F)(F)F)c3)c2)OC1(C)C`, with 14.48 µM.
With `COc1ccc(C(=O)NCCc2ccc(OC3CCN(C)CC3)cc2-c2cccc(C(F)(F)F)c2)cc1`, the Activity is 2.71 µM.
For `CO[C@@H]1[C@@H](O)[C@@H](O)[C@H](Oc2ccc(CCNC(=O)c3ccc(C(C)(C)C)cc3)c(-c3cccc(C(F)(F)F)c3)c2)OC1(C)C`, the Activity turned out to be 21.78 µM.
Still for that read-out and setting: then `COc1cccc(-c2cc(C(=O)NCCc3ccc(OC4CCN(C)CC4)cc3-c3ccccc3)ccc2OC)c1`, with 6.77 µM.

Staying with this test, now noted: Homo sapiens, SK-BR-3.
Take `CO[C@@H]1[C@@H](O)[C@@H](O)[C@H](Oc2ccc3cc(NC(C)=O)c(=O)oc3c2C)OC1(C)C`: the EC50 was 0.01 µM.
Compound `CO[C@@H]1[C@@H](O)[C@@H](O)[C@H](Oc2ccc(CCNC(C)=O)c(-c3cccc(C(F)(F)F)c3)c2)OC1(C)C` yielded an EC50 of more than 500 µM.
